# Non-standard residues stand in square brackets, D forms with d. Residues, ends and D or L forms follow the SMILES beside them. Nle = CCCC[C@H](N)C(=O)O
# Assays:
# [1] = target: T1, UBE1 (Homo sapiens, UniProt P22314); assay: HXMS, deuterium exchange into peptide with and without UBE1; type: binding; details: incubation with UBE1, 10 sec labeling
# T1 sequence (P22314 1-1058): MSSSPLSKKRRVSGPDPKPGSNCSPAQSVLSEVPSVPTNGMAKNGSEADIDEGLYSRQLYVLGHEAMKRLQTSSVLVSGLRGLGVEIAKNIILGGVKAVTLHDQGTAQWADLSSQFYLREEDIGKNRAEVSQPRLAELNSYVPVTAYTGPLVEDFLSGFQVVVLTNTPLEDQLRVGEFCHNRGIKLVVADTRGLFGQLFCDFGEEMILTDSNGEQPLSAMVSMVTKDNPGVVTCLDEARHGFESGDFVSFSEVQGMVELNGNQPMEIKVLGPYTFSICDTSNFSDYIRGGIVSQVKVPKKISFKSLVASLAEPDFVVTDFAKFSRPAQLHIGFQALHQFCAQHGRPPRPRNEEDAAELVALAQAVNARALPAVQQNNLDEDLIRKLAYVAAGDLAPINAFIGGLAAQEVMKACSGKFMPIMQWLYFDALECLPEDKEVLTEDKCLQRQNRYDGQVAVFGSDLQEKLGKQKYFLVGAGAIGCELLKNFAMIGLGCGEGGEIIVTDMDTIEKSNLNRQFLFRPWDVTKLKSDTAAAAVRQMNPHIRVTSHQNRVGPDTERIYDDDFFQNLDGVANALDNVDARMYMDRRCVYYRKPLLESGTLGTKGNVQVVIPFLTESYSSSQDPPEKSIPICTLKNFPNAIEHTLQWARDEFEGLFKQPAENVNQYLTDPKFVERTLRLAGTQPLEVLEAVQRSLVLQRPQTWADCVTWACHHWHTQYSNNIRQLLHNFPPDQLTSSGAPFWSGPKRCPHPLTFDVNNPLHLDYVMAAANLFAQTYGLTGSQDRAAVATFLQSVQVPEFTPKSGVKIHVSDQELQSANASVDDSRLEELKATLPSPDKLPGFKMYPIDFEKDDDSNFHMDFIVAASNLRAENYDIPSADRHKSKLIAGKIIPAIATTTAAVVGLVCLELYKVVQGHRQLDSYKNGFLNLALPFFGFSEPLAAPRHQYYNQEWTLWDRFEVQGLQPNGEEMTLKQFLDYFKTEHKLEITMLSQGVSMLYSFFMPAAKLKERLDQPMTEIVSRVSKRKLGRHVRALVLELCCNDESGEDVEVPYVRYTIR
# In short: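 Labelling was by 18-fold dilution into D2O buffer (pD 8) for 10 sec, quenched with guanidinium chloride/formic acid (pH 2), then LC-MS. Uptake was not back-exchange corrected. Difference = with UBE1 minus peptide alone; ≥2 biological replicates.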
# [2] = system: advanced solid tumors; details: cited from earlier work
# [3] = target: T1, UBE1; assay: Streptavidin capture; type: binding; details: UBE1 10 pmol, biotinylated peptide 5 nmol
# In short: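 Recombinant human UBE1 (10 pmol) was incubated with C-terminally biotinylated peptide (5 nmol) or 0.5% DMSO for 1.5 h at 4°C in 50 mM NaCl, 20 mM HEPES pH 7.4, 5 mM DTT. Streptavidin agarose was added for another 1.5 h at 4°C. Beads were washed three times in NP-40 buffer and heat-eluted (70°C, 10 min). Read-out was SDS-PAGE with silver stain.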
compound,measurement,setting,value
CCCC[C@H](NC(C)=O)C(=O)N[C@@H](CO)C(=O)N[C@H](C(=O)N1CCC[C@H]1C(=O)N[C@@H](C)C(=O)N[C@@H](CCCNC(=N)N)C(=O)N[C@@H](CCCNC(=N)N)C(=O)N[C@@H](CCCNC(=N)N)C(=O)N[C@@H](CC(C)C)C(=O)N[C@@H](CCCC)C(=O)N[C@@H](CCCNC(=N)N)C(=O)N[C@@H](CC(=O)O)C(=O)N[C@@H](Cc1ccccc1)C(=O)N[C@@H](CCCCN)C(=O)N[C@@H](CCCNC(=N)N)C(=O)N[C@@H](CC(C)C)C(=O)N[C@@H](CCC(N)=O)C(N)=O)[C@@H](C)O [UBE2A] (Ac-[Nle]STPARRRL[Nle]RDFKRLQ-NH2),"effect of UBE1 on deuterium exchange of the peptide, in words",[1],no meaningful effect
NS(=O)(=O)OC[C@H]1C[C@@H](Nc2ccnc3cc(-c4cccc(SC(F)(F)F)c4)nn23)[C@H](O)[C@@H]1O [TAK-243],"stable disease, patients",[2]; 11 patients of twenty evaluable,55%
same,"partial response, evaluable patients",[2]; one of twenty evaluable patients,5%
BSTP8RRRLBRXFKRLQLys(biotin) (sidechain bridge or staple) [C-terminally biotinylated SAH-UBE2A],"binding to recombinant UBE1 by streptavidin pull-down and silver stain, in words",[3],directly and robustly binds
